In brackets after ≈: the same amount, converted by molar mass.

Assay [1] has as its system Staphylococcus aureus. Briefly: In vitro antimicrobial activity against Staphylococcus aureus X1. It is filed as functional.
Assay [2] has as its system Streptococcus pyogenes. Briefly: In vitro antimicrobial activity against Streptococcus pyogenes C203. Type of assay: functional.
Assay [3] relates to Streptococcus pyogenes. In words: Antimicrobial activity against Streptococcus pyogenes C203. Type of assay: functional.
For assay [4], the system named is Enterococcus faecium. In words: In vitro antimicrobial activity against Streptococcus faecium X66. Type of assay: functional, streptococcus fae-cium.
In assay [5] the test system is Haemophilus influenzae. In words: In vitro antimicrobial activity against Haemophilus influenzae. It is filed as functional.
The subject of assay [6] is Streptococcus pyogenes. Briefly: Effective dose against Streptococcus pyogenes C203 when administered sc. It is filed as functional. In short, it runs like this: (§1)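 Mouse protection test: infected mice were dosed twice, at 1 and 5 h postinfection, either subcutaneously or orally. […] The result is expressed as ED50 in mg/kg × 2.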
Assay [7] concerns Streptococcus pyogenes. In words: In vivo effective dose against experimental infections in rodent caused by Streptococcus pyogenes C203 when administered orally. Type of assay: functional. The note with it: po.
The subject of assay [8] is Streptococcus pyogenes. Briefly: Effective dose against Streptococcus pyogenes C203 when administered orally. Type of assay: functional. The note with it: po. The procedure, abridged: as §1
Assay [9] has as its system Streptococcus pyogenes. Briefly: In vivo effective dose against experimental infections in rodent caused by Streptococcus pyogenes C203 when administered sc. It is filed as functional.
The subject of assay [10] is Staphylococcus epidermidis. In words: In vitro antimicrobial activity against Staphylococcus epidermidis EPI1. Type of assay: functional.
The test system of assay [11] is Streptococcus pneumoniae. In words: In vitro antimicrobial activity against Streptococcus pneumoniae. Type of assay: functional.

One may read the ED50 as the dose that gives a 50% effect, or the effect in half of the subjects. Lower therefore signals an effect at a small dose. `CC[C@H]1OC(=O)C[C@@H](O)[C@H](C)[C@@H](O[C@@H]2O[C@H](C)[C@@H](O)[C@H](N(C)C)[C@H]2O)[C@@H](C)C[C@@H](C)C(=O)/C=C/C(C)=C/[C@@H]1CO`: the MIC in assay [1] turned out to be 4 µg/mL (≈ 7.02 µM); in assay [2] it was 4 µg/mL (≈ 7.02 µM); in assay [3], 4 µg/mL (≈ 7.02 µM); in [4], 4 µg/mL (≈ 7.02 µM); in [5] it was 4 µg/mL (≈ 7.02 µM); in assay [10], 2 µg/mL (≈ 3.51 µM). The compound further displayed an MIC in [11] of 4 µg/mL (≈ 7.02 µM). Also, the 50% effective dose (ED50) in assay [6] was greater than 30 mg/kg; in [7], 121 mg/kg; in assay [8] it was 121 mg/kg; in assay [9], greater than 30 mg/kg.
`CC[C@H]1OC(=O)C[C@@H](O)[C@H](C)[C@@H](O[C@@H]2O[C@H](C)[C@@H](O)[C@H](N(C)C)[C@H]2O)[C@@H](C)C[C@@H](C)C(=O)/C=C/C(C)=C/[C@@H]1CO[C@@H]1O[C@H](C)[C@@H](O)[C@@H](OC)[C@H]1OC`: the MIC in [1] was determined as 0.25 µg/mL (≈ 0.336 µM); in assay [2], 0.25 µg/mL (≈ 0.336 µM); in assay [3] it was 8 µg/mL (≈ 10.8 µM); in [4], 8 µg/mL (≈ 10.8 µM); in assay [5], 8 µg/mL (≈ 10.8 µM); in [10], 0.25 µg/mL (≈ 0.336 µM). The compound further yielded an MIC in assay [11] of 2 µg/mL (≈ 2.69 µM). The 50% effective dose (ED50) came out at 0.25 mg/kg in [6], 8 mg/kg in assay [7], 1.6 mg/kg in [8] and 1.6 mg/kg in [9].
